Active and inactive are the calls of the source.
Experiments:
[1] = system: U-937; experiment: Induction of cell death in human U937 cells assessed at 1 to 100 microM after 24 hrs by trypan blue exclusion method relative to untreated control; assay type: functional
Procedure, shortened: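 U937 cells (5×10^4 per well) exposed for 24 h at 37 °C, 5% CO₂ to 1 in 10 serial dilutions from 1 to 100 µM in RPMI-1640 with 5% FBS. Compounds came from 20 mM stocks in DMSO or medium. Controls got vehicle at equal amounts. Membrane-permeable cells were counted by trypan blue exclusion in a haemocytometer and expressed as percent. Mean and standard deviation from at least three determinations.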

[2] = system: U-937; experiment: Cytotoxicity against human U937 cells assessed as induction of cell death at 1 to 100 microM after 24 hrs by trypan blue exclusion method; assay type: functional, cell-based
[3] = system: U-937; experiment: Induction of apoptosis in human U937 cells after 24 hrs by acridine orange staining based microscopy; assay type: functional, cell-based
Procedure, shortened: (§1)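 U937 cells were treated for 24 h at 37 °C with 1–100 µM compound or vehicle, then stained with acridine orange. Over 600 cells were scored by fluorescence microscopy; apoptosis was defined as uniformly stained nuclei with chromatin condensation or nuclear fragmentation. Mean and SD of at least three determinations.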

[4] = system: U-937; experiment: Cytostatic against human U937 cells assessed as reduction in absolute number of total cells after 24 hrs by haemocytometry; assay type: functional, cell-based
Procedure, shortened: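 U937 cells, 5×10^4 per well in RPMI-1640 with 5% FBS, 2 mM L-glutamine and penicillin-streptomycin, were exposed to 1 in 10 serial dilutions from 100 µM to 1 µM (stocks 20 mM in DMSO or medium), or to vehicle, for 24 h at 37 °C in CO₂. Total cells were counted by haemocytometer; mean and SD of at least three determinations.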

[5] = system: THP-1; experiment: Cytotoxicity against human THP1 cells after 24 hrs by trypan blue exclusion assay; assay type: functional
[6] = system: THP-1; experiment: Cytotoxicity against human THP1 cells assessed as cell viability after 24 hrs; assay type: functional, cell-based; details: THP-1, 24 h
[7] = system: THP-1; experiment: Induction of apoptosis in human THP1 cells after 24 hrs by acridine orange staining based fluorescence microscopy; assay type: functional
Procedure, shortened: (§2)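 HeLa, MOLT-3 and THP-1 cells were treated with increasing concentrations for 24 h, then stained with acridine orange and more than 600 cells scored by fluorescence microscopy for condensed or fragmented nuclei. AC30 is the concentration giving 30% apoptotic cells, from a best-fit curve versus log concentration.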

[8] = system: MOLT-3; experiment: Cytotoxicity against human MOLT3 cells assessed as cell viability after 24 hrs; assay type: functional, cell-based; details: MOLT-3, 24 h
[9] = system: MOLT-3; experiment: Cytotoxicity against human MOLT3 cells after 24 hrs by trypan blue exclusion assay; assay type: functional
[10] = system: MOLT-3; experiment: Induction of apoptosis in human MOLT3 cells after 24 hrs by acridine orange staining based fluorescence microscopy; assay type: functional; procedure, shortened: as §2
[11] = system: U-937; experiment: Induction of apoptosis in human U937 cells at 100 uM after 24 hrs by acridine orange staining based microscopy; assay type: functional, cell-based; procedure, shortened: as §1
[12] = system: U-937; experiment: Induction of apoptosis in human U937 cells assessed as hypodiploid nuclei at 1 uM after 24 hrs by propidium iodide based flow cytometry analysis (reference value: 3.2%); assay type: functional
[13] = system: U-937; experiment: Induction of apoptosis in human U937 cells assessed as hypodiploid nuclei at 100 uM after 24 hrs by propidium iodide based flow cytometry analysis (reference value: 3.2%); assay type: functional
[14] = system: HT-29; experiment: Cytotoxicity against human HT-29 cells assessed as compound concentration causing 30% reduction in formazan product formation after 48 hrs by MTS assay; assay type: functional; details: HT-29, 48 h
Procedure, shortened: (§3)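 HT-29, HepG2 and MCF7 cells were exposed to increasing concentrations for 48 h. MTS reagent was then added directly to the wells, incubated a further 4 h, and absorbance read at 490 nm. MAIC30 is the concentration reducing formazan formation by 30%, from a best-fit curve versus log concentration.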

[15] = system: HepG2; experiment: Cytotoxicity against human HepG2 cells after 48 hrs by trypan blue exclusion assay; assay type: functional
Procedure, shortened: (§4)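 Adherent HT-29, HepG2 and MCF7 cells were seeded in 96 wells with increasing concentrations and incubated 48 h at 37 °C, 5% CO₂. Trypan blue exclusion was done directly in the culture wells. CC30 is the concentration giving 30% cytotoxicity, from a best-fit curve versus log concentration.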

[16] = system: PBMC; experiment: Induction of apoptosis in human PBMC cells assessed as hypodiploid nuclei at 100 uM after 48 hrs by propidium iodide based flow cytometry analysis (reference value: 4.7 %); assay type: cell-based
[17] = system: U-937; experiment: Induction of apoptosis in human U937 cells assessed as hypodiploid nuclei at 50 uM after 24 hrs by propidium iodide based flow cytometry analysis (reference value: 3.2%); assay type: functional
[18] = system: HepG2; experiment: Cytotoxicity against human HepG2 cells assessed as cell viability after 48 hrs; assay type: functional, cell-based; details: HepG2, 48 h
Procedure, shortened: (§5)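 HT-29, HepG2 and MCF7 cells were treated in wells with increasing concentrations for 48 h at 37 °C, 5% CO₂. Total cell count was taken by haemocytometer. IC50 is the concentration inhibiting total count by 50%, from a best-fit curve of the value versus log concentration.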

[19] = system: HepG2; experiment: Cytotoxicity against human HepG2 cells assessed as compound concentration causing 30% reduction in formazan product formation after 48 hrs by MTS assay; assay type: functional; details: HepG2, 48 h; procedure, shortened: as §3
[20] = system: PBMC; experiment: Induction of apoptosis in human PBMC cells assessed as hypodiploid nuclei at 1 uM after 48 hrs by propidium iodide based flow cytometry analysis (reference value: 4.7 %); assay type: cell-based
[21] = system: PBMC; experiment: Induction of apoptosis in human PBMC cells assessed as hypodiploid nuclei at 50 uM after 48 hrs by propidium iodide based flow cytometry analysis (reference value: 4.7 %); assay type: cell-based
[22] = system: MCF7; experiment: Cytotoxicity against human MCF7 cells assessed as compound concentration causing 30% reduction in formazan product formation after 48 hrs by MTS assay; assay type: functional; details: MCF7, 48 h; procedure, shortened: as §3
[23] = system: HT-29; experiment: Cytotoxicity against human HT-29 cells assessed as cell viability after 48 hrs; assay type: functional, cell-based; details: HT-29, 48 h; procedure, shortened: as §5
[24] = system: MCF7; experiment: Cytotoxicity against human MCF7 cells assessed as cell viability after 48 hrs; assay type: functional, cell-based; details: MCF7, 48 h; procedure, shortened: as §5
[25] = system: U-937; experiment: Induction of apoptosis in human U937 cells assessed as hypodiploid nuclei after 24 hrs by propidium iodide based flow cytometry analysis; assay type: functional, cell-based
[26] = system: PBMC; experiment: Induction of apoptosis in human PBMC cells assessed as hypodiploid nuclei at 10 uM after 48 hrs by propidium iodide based flow cytometry analysis (reference value: 4.7 %); assay type: cell-based
[27] = system: HT-29; experiment: Cytotoxicity against human HT-29 cells after 48 hrs by trypan blue exclusion assay; assay type: functional; procedure, shortened: as §4
[28] = system: PBMC; experiment: Induction of apoptosis in human PBMC cells assessed as hypodiploid nuclei after 24 hrs by propidium iodide based flow cytometry analysis; assay type: cell-based
[29] = system: MCF7; experiment: Cytotoxicity against human MCF7 cells after 48 hrs by trypan blue exclusion assay; assay type: functional; procedure, shortened: as §4
[30] = system: U-937; experiment: Induction of apoptosis in human U937 cells assessed as hypodiploid nuclei at 10 uM after 24 hrs by propidium iodide based flow cytometry analysis (reference value: 3.2%); assay type: functional

CCc1c(CSS[C@@H]2O[C@H](COC(C)=O)[C@@H](OC(C)=O)[C@H](OC(C)=O)[C@H]2OC(C)=O)c(CC)c(CSS[C@@H]2O[C@H](COC(C)=O)[C@@H](OC(C)=O)[C@H](OC(C)=O)[C@H]2OC(C)=O)c(CC)c1CSS[C@@H]1O[C@H](COC(C)=O)[C@@H](OC(C)=O)[C@H](OC(C)=O)[C@H]1OC(C)=O
Activity [1]: 25%
Activity [2]: Active
Activity [3]: inactive

CC(=O)OC[C@H]1O[C@@H](SSCc2cccc(CSS[C@@H]3O[C@H](COC(C)=O)[C@@H](OC(C)=O)[C@H](OC(C)=O)[C@H]3OC(C)=O)c2)[C@H](OC(C)=O)[C@@H](OC(C)=O)[C@@H]1OC(C)=O
Activity [2]: Active
Activity [3]: Active
Activity [4]: Active

CC(=O)OC[C@H]1O[C@@H](SSCc2cc(CSS[C@@H]3O[C@H](COC(C)=O)[C@@H](OC(C)=O)[C@H](OC(C)=O)[C@H]3OC(C)=O)cc(CSS[C@@H]3O[C@H](COC(C)=O)[C@@H](OC(C)=O)[C@H](OC(C)=O)[C@H]3OC(C)=O)c2)[C@H](OC(C)=O)[C@@H](OC(C)=O)[C@@H]1OC(C)=O
Activity [1]: 25%
Activity [2]: inactive
Activity [3]: inactive
Activity [4]: Dose-dependent effect

CC(=O)OC[C@H]1O[C@@H](S)[C@H](OC(C)=O)[C@@H](OC(C)=O)[C@H]1OC(C)=O
CC30 [5]: >100 µM
IC50 [6]: > 100 µM
AC30 [7]: >100 µM
Activity [3]: inactive
IC50 [8]: > 100 µM
CC30 [9]: >100 µM
AC30 [10]: >100 µM

CC(=O)OC[C@H]1O[C@@H](SSCc2cccc(CSS[C@@H]3O[C@H](COC(C)=O)[C@H](OC(C)=O)[C@H](OC(C)=O)[C@H]3OC(C)=O)c2)[C@H](OC(C)=O)[C@@H](OC(C)=O)[C@H]1OC(C)=O
Activity [11]: Active
Activity [12]: 3.1%
CC30 [5]: >100 µM
Activity [13]: 91.2%
IC30 [14]: 12 µM
CC30 [15]: 77 µM
IC50 [6]: > 100 µM
Activity [16]: 31.2%
Activity [17]: 51%
IC50 [18]: 54 µM
IC30 [19]: 41 µM
AC30 [7]: 92 µM
Activity [2]: Active
Activity [3]: Active
Activity [20]: 4.9%
Activity [21]: 30.9%
IC50 [8]: > 100 µM
IC30 [22]: 61 µM
IC50 [23]: 60 µM
IC50 [24]: 42 µM
Activity [25]: Dose-dependent effect
CC30 [9]: 54 µM
Activity [26]: 7.4%
Activity [4]: Active
AC30 [10]: 15 µM
CC30 [27]: >100 µM
Activity [28]: Non-toxic
CC30 [29]: >100 µM
Activity [30]: 4.2%

CC(=O)OC[C@H]1O[C@@H](SSCc2ccc(CSS[C@@H]3O[C@H](COC(C)=O)[C@@H](OC(C)=O)[C@H](OC(C)=O)[C@H]3OC(C)=O)cc2)[C@H](OC(C)=O)[C@@H](OC(C)=O)[C@@H]1OC(C)=O
Activity [2]: Active
